Experimental data from paper PMC2906681 (Biochemical pharmacology, 2010).

Tests used:
Shp2 = target: T1, Shp2 (Homo sapiens, UniProt Q06124); assay: EGF-stimulated Shp2 PTP activity in immune complexes from MDA-MB-468 cells; assay type: cell-based; details: 20 µM pre-treatment overnight, EGF 50 ng/ml 10 min
T1 sequence (Q06124 1-593): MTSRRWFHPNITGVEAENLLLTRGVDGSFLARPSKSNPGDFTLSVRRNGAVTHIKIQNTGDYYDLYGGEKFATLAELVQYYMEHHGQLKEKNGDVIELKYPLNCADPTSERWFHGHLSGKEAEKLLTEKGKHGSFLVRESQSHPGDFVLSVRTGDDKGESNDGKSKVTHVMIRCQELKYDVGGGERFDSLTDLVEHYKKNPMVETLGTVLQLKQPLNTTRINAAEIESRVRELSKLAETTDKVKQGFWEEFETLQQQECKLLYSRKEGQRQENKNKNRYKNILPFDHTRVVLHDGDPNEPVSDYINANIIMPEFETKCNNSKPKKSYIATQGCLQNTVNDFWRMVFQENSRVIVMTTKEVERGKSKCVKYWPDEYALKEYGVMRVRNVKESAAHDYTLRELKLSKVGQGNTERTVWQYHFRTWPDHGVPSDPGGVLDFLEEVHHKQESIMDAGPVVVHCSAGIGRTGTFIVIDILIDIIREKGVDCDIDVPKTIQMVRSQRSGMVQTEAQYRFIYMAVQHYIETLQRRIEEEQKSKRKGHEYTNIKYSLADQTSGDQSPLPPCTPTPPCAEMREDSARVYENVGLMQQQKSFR
Procedure, shortened: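 Sub-confluent MDA-MB-468 cells were serum-starved 18 h in DMEM/0.1% BSA, pretreated overnight with test compound (20 or 100 µM), then EGF-stimulated (50 ng/ml, 10 min). Lysate (0.2 mg, Hepes pH 7.4 PTP lysis buffer) was immunoprecipitated with anti-Shp2/protein G for 2 h at 4 °C and washed. Complexes were reacted with 50 µM DiFMUP for 20 min at room temperature, and DiFMU fluorescence was read. Pellets were immunoblotted for Shp2. Two experiments, duplicates.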

ISRE-luciferase reporter = assay: ISRE luciferase reporter assay in HT-29 cells; assay type: cell-based
Procedure, shortened: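 HT-29 cells (5 × 10^5 per well) were co-transfected by lipofection with 1.6 µg pISRE-Luc and 0.4 µg β-gal plasmids. They were then stimulated with 50 U/ml IFN-γ for 6 h or left unstimulated. Luciferase was normalized to β-galactosidase activity; two duplicate experiments (n = 4).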

## COC(=O)c1cccc(N/N=C2\C(=O)Nc3ccc(S(=O)(=O)NCc4ccc(F)cc4)cc32)c1 [SPI-112Me, (Z)-3-(2-(5-(N-(4-fluorobenzyl)sulfamoyl)-2-oxoindolin-3-ylidene)hydrazinyl)benzoic acid methyl ester]
Shp2
  reduction of EGF-stimulated Shp2 PTP activity: 77%
ISRE-luciferase reporter; 10 µM SPI-112Me plus IFN-γ 50 U/ml
  activation of ISRE luciferase activity: 54%
ISRE-luciferase reporter; 25 µM SPI-112Me plus IFN-γ 50 U/ml
  activation of ISRE luciferase activity: 98%
